Data reported in ChEMBL document CHEMBL1134465, “Synthesis and evaluation of pteroic acid-conjugated nitroheterocyclic phosphoramidates as folate receptor-targeted alkylating agents” (J Med Chem, 2001).

What was measured:
[1] = test system: A549; assay: In vitro growth inhibition of human lung carcinoma cell line, A549 with low levels of folate receptors; assay type: functional, cell-based
Summary of the method: (§1)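 Cells were seeded and grown 24 h at 37 °C in McCoy's 5A medium with 10% heat-inactivated FBS, penicillin 100 U/mL and streptomycin 100 μg/mL. Drug from DMSO stock was added in the same medium, with final DMSO <1%. Five serial 10-fold dilutions were tested, top final concentration 100 μg/mL.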

[2] = test system: HT-29; assay: In vitro growth inhibition of human tumor cell line, HT-29; assay type: functional, cell-based; summary of the method: as §1
[3] = test system: MIA PaCa-2; assay: In vitro growth inhibition of human tumor cell line, PACA2; assay type: functional, cell-based; summary of the method: as §1
[4] = test system: UMUC3; assay: In vitro growth inhibition of human tumor cell line, UMUC3; assay type: functional, cell-based; summary of the method: as §1
[5] = test system: PC-3; assay: In vitro growth inhibition of human tumor cell line, PC3; assay type: functional, cell-based; summary of the method: as §1
[6] = test system: A498; assay: In vitro growth inhibition of human kidney carcinoma cell line, A498 with low levels of folate receptors; assay type: functional, cell-based; summary of the method: as §1
[7] = In vitro growth inhibition of human breast adrenocarcinoma cell line, MDA-231 with over expressed folate receptors; assay type: functional; details: MDA-MB-231; summary of the method: as §1
[8] = In vitro growth inhibition of human ovarian carcinoma cell line, IGROV with over expressed folate receptors; assay type: functional; summary of the method: as §1
[9] = test system: A549; assay: In vitro growth inhibition of human lung carcinoma cell line, A549 with low levels of folate receptors in folate deficient medium; assay type: functional, cell-based
Summary of the method: (§2)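 Cells were incubated with drug for 72 h in folate-deficient medium. Drug from DMSO stock was added with final DMSO <1%. Five serial 10-fold dilutions were tested, top final concentration 100 μg/mL. Viable cells were estimated by MTT and IC50 was derived.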

[10] = In vitro growth inhibition of human breast adrenocarcinoma cell line, MDA-231 with over-expressed folate receptors in folate deficient medium; assay type: functional; details: MDA-MB-231; summary of the method: as §2
[11] = test system: A498; assay: In vitro growth inhibition of human kidney carcinoma cell line, A498 with low levels of folate receptors in folate deficient medium; assay type: functional, cell-based; summary of the method: as §2
[12] = In vitro growth inhibition of human breast adrenocarcinoma cell line, MDA-231 with over-expressed folate receptors; assay type: functional; details: MDA-MB-231; summary of the method: as §1
[13] = In vitro growth inhibition of human ovarian carcinoma cell line, IGROV with over expressed folate receptors in folate deficient medium; assay type: functional; summary of the method: as §2

Row | Structure (SMILES) | IC50 [1] [µM] | IC50 [2] [µM] | IC50 [3] [µM] | IC50 [4] [µM] | IC50 [5] [µM] | IC50 [6] [µM] | IC50 [7] [µM] | IC50 [8] [µM] | IC50 [9] [µM] | IC50 [10] [µM] | IC50 [11] [µM] | IC50 [12] [µM] | IC50 [13] [µM]
1 | CCCNP(=O)(OCc1ccc([N+](=O)[O-])o1)N(CCCl)CCCl (stereo unspecified) | 1.9 | 17 | 0.45 | 0.72 | 2.3 | 1.4 | 1.9 |  |  |  |  |  | 
2 | Nc1nc(O)c2nc(CNc3ccc(C(=O)NC(CCCCNP(=O)(OCc4ccc([N+](=O)[O-])o4)N(CCBr)CCBr)C(=O)O)cc3)cnc2n1 (stereo unspecified) | 11 | 0.3 | 16 | 5.2 | 11 | 11 |  | 0.83 | 23 | 3.6 | 19 | 8 | 0.57
3 | NC(CCCCNP(=O)(OCc1ccc([N+](=O)[O-])o1)N(CCCl)CCCl)C(=O)O (stereo unspecified) | 41 | 20 | 2.4 | 0.62 | 21 | 26 | 16 |  |  |  |  |  | 
